# Test results as given in ChEMBL document CHEMBL2311353, “Synthesis and antiproliferative activities of N-(naphthalen-2-yl)acetamide and N-(substituted phenyl)acetamide bearing quinolin-2(1H)-one and 3,4-dihydroquinolin-2(1H)-one derivatives” (Eur J Med Chem, 2013).
# What was measured:
# MKN-45 = test: Antiproliferative activity against human MKN45 cells after 72 hrs by MTT assay; type: functional, cell-based; settings: MKN-45, 72 h
# Outline: (§1)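 Log-phase cells were seeded, left overnight, then exposed to a range of compound concentrations for 72 h. MTT at 0.4 mg/mL in MEM was added for 2 h, and formazan was read at 570 nm. GI50 was taken from percent conversion relative to mock-treated controls.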
# [1] = Antiproliferative activity against human NPC-TW01 cells after 72 hrs by MTT assay; type: functional, cell-based; settings: NPC-TW01, 72 h; outline: as §1
# NCI-H661 = test: Antiproliferative activity against human NCI-H661 cells after 72 hrs by MTT assay; type: functional, cell-based; settings: NCI-H661, 72 h; outline: as §1
# A498 = test: Antiproliferative activity against human A498 cells after 72 hrs by MTT assay; type: functional, cell-based; settings: A498, 72 h; outline: as §1
# [2] = Antiproliferative activity against human Hep3B cells after 72 hrs by MTT assay; type: functional, cell-based, Hep 3B2; outline: as §1
Compound,IC50 (MKN-45),IC50 (NCI-H661),IC50 [1],IC50 (A498),IC50 [2]
COc1ccc(NC(=O)COc2ccc3c(c2)NC(=O)CC3)cc1,36.3 µM,16.4 µM,13.1 µM,19.3 µM,31.1 µM
O=C(COc1ccc2c(c1)NC(=O)CC2)Nc1ccc(-c2ccccc2)cc1,32.4 µM,15.4 µM,2.9 µM,12 µM,8.1 µM
O=C(COc1ccc2c(c1)NC(=O)CC2)Nc1ccc(F)cc1,38.6 µM,15.3 µM,15.8 µM,11.3 µM,27 µM

# The next lines start with results.
IC50 (MKN-45),IC50 (NCI-H661),Compound,IC50 [1],IC50 (A498),IC50 [2]
32.4 µM,21.8 µM,O=C(COc1ccc2c(c1)NC(=O)CC2)Nc1ccccc1,16 µM,12 µM,27.2 µM
26.9 µM,11.2 µM,O=C(COc1ccc2c(c1)NC(=O)CC2)Nc1ccc2ccccc2c1,8.9 µM,8.6 µM,19.2 µM
